Reference: ChEMBL document CHEMBL1142158, “Antibacterial activity and mechanism of action of a novel anilinouracil-fluoroquinolone hybrid compound” (Antimicrob Agents Chemother, 2007)
Active and inactive are the calls of the source.

Assays:
Enterococcus faecium [1] = assay: Antibacterial activity against vancomycin-resistant Enterococcus faecium B42762; format: functional
In short: (§1)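 Broth microdilution per CLSI with modified incubation. Log-phase cultures in cation-adjusted Mueller-Hinton broth, seeded at 1 x 10^5 CFU/ml. Compounds from DMSO stocks, 1% DMSO final. Incubated 37°C, 16 to 20 h, shaken. Growth read as OD600. MIC is the lowest concentration with no apparent growth. Run in quadruplicate; highest value reported.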

Escherichia coli [2] = assay: Antibacterial activity against Escherichia coli J53; format: functional
Bacillus subtilis [3] = assay: Inhibition of DNA synthesis in Bacillus subtilis BD54; format: functional, organism-based
In short: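 B. subtilis BD54 grown to log phase in C plus 50 medium; compound in DMSO added with [8-3H]adenine at time zero, at 5x or 1x MIC; samples over time. DNA = alkali-insensitive TCA-insoluble label; RNA = total TCA-insoluble minus DNA. Effect judged against diluent-control incorporation.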

Enterococcus faecalis [4] = assay: Antibacterial activity against Enterococcus faecalis 29212; format: functional; in short: as §1
Streptococcus pneumoniae [5] = assay: Antibacterial activity against penicillin-resistant Streptococcus pneumoniae 700671; format: functional
In short: (§2)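 Streptococci tested by CLSI broth microdilution in Mueller-Hinton broth with 5% defibrinated horse blood, log-phase inoculum at 1 x 10^5 CFU/ml. Incubated 37°C with shaking, 16 to 20 h, in 5% humidified CO2. Compounds at 1% DMSO final. MIC is the lowest concentration without growth by OD600. Quadruplicate; highest MIC reported.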

Escherichia coli [6] = assay: Antibacterial activity against ciprofloxacin-resistant Escherichia coli XL1-Blue; format: functional; in short: as §1
Staphylococcus aureus [7] = assay: Antibacterial activity against Staphylococcus aureus 25923; format: functional; in short: as §1
Streptococcus pneumoniae [8] = assay: Antibacterial activity against Streptococcus pneumoniae 49619; format: functional; in short: as §2
Enterococcus faecium [9] = assay: Antibacterial activity against Enterococcus faecium 19434; format: functional; in short: as §1
Staphylococcus aureus [10] = assay: Antibacterial activity against Staphylococcus aureus Smith in presence of 10% FCS; format: functional
Staphylococcus aureus [11] = assay: Antibacterial activity against ciprofloxacin-resistant Staphylococcus aureus Smith; format: functional; in short: as §1
Streptococcus pyogenes = assay: Antibacterial activity against Streptococcus pyogenes 12344; format: functional
Bacillus thuringiensis [12] = assay: Antibacterial activity against Bacillus thuringiensis 33679; format: functional
Staphylococcus aureus [13] = assay: Antibacterial activity against HB-EMAU-resistant Staphylococcus aureus Smith; format: functional; in short: as §1
Enterococcus faecium [14] = assay: Antibacterial activity against vancomycin-resistant Enterococcus faecium 1644; format: functional; in short: as §1
Staphylococcus aureus [15] = assay: Antibacterial activity against Staphylococcus aureus 1081; format: functional; in short: as §1
Pseudomonas aeruginosa = assay: Antibacterial activity against Pseudomonas aeruginosa 27853; format: functional
Staphylococcus aureus [16] = assay: Antibacterial activity against methicillin-resistant Staphylococcus aureus 1132; format: functional; in short: as §1
Enterococcus faecalis [17] = assay: Antibacterial activity against vancomycin-resistant Enterococcus faecalis 51575; format: functional; in short: as §1
[18] = Cytotoxicity against human MRC5 cells; format: cell-based
In short: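 MRC-5 human diploid fibroblasts, 4 x 10^3 cells per well, exposed to compound from DMSO stock (final 1%) in minimal essential medium with 10% fetal calf serum for 72 h at 37°C beside a DMSO-only control.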

Enterococcus faecium [19] = assay: Antibacterial activity against vancomycin and linezolid-resistant Enterococcus faecium F118; format: functional; in short: as §1
Staphylococcus aureus [20] = assay: Antibacterial activity against methicillin-resistant Staphylococcus aureus 1123; format: functional; in short: as §1
Streptococcus pneumoniae [21] = assay: Antibacterial activity against penicillin-resistant Streptococcus pneumoniae 700670; format: functional; in short: as §2
Streptococcus pneumoniae [22] = assay: Antibacterial activity against penicillin-resistant Streptococcus pneumoniae 700673; format: functional; in short: as §2
Bacillus thuringiensis [23] = assay: Antibacterial activity against Bacillus thuringiensis 10792; format: functional
[24] = Inhibition of Bacillus subtilis DNA polymerase 3E
In short: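 Recombinant B. subtilis pol IIIE. Serial compound dilutions in DMSO; 30 mM Tris pH 7.5, 10 mM Mg acetate, 4 mM DTT, 20% glycerol, 25 µM each dATP/dCTP/dGTP, 10 µM [3H]dTTP, 0.4 mg/ml activated calf thymus DNA; 0.025 to 0.06 U enzyme, 10 min at 30°C. TCA-precipitated, filter-collected label counted by scintillation.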

Enterococcus faecalis [25] = assay: Antibacterial activity against vancomycin-resistant Enterococcus faecalis 700802; format: functional; in short: as §1
Enterococcus faecalis [26] = assay: Antibacterial activity against vancomycin-resistant Enterococcus faecalis 51299; format: functional; in short: as §1
Streptococcus pneumoniae [27] = assay: Antibacterial activity against penicillin-resistant Streptococcus pneumoniae 700677; format: functional; in short: as §2
Bacillus cereus [28] = assay: Antibacterial activity against Bacillus cereus 6464; format: functional
Staphylococcus aureus [29] = assay: Antibacterial activity against methicillin-resistant Staphylococcus aureus B42876; format: functional; in short: as §1
[30] = tested on: Stenotrophomonas maltophilia; assay: Antibacterial activity against Stenotrophomonas maltophilia 13637; format: functional
Klebsiella pneumoniae = assay: Antibacterial activity against Klebsiella pneumoniae 5657; format: functional
[31] = Therapeutic index, CC50 for MRC5 cells/MIC for Staphylococcus aureus Smith; format: cell-based; details: human
Bacillus subtilis [32] = assay: Antibacterial activity against Bacillus subtilis BD54; format: functional
Staphylococcus aureus [33] = assay: Antibacterial activity against mupirocin-resistant Staphylococcus aureus 777; format: functional; in short: as §1
[34] = target: T1, DNA polymerase subunit gamma-1 (Homo sapiens, UniProt P54098); assay: Inhibition of human DNA polymerase gamma
T1 sequence (P54098 whole entry): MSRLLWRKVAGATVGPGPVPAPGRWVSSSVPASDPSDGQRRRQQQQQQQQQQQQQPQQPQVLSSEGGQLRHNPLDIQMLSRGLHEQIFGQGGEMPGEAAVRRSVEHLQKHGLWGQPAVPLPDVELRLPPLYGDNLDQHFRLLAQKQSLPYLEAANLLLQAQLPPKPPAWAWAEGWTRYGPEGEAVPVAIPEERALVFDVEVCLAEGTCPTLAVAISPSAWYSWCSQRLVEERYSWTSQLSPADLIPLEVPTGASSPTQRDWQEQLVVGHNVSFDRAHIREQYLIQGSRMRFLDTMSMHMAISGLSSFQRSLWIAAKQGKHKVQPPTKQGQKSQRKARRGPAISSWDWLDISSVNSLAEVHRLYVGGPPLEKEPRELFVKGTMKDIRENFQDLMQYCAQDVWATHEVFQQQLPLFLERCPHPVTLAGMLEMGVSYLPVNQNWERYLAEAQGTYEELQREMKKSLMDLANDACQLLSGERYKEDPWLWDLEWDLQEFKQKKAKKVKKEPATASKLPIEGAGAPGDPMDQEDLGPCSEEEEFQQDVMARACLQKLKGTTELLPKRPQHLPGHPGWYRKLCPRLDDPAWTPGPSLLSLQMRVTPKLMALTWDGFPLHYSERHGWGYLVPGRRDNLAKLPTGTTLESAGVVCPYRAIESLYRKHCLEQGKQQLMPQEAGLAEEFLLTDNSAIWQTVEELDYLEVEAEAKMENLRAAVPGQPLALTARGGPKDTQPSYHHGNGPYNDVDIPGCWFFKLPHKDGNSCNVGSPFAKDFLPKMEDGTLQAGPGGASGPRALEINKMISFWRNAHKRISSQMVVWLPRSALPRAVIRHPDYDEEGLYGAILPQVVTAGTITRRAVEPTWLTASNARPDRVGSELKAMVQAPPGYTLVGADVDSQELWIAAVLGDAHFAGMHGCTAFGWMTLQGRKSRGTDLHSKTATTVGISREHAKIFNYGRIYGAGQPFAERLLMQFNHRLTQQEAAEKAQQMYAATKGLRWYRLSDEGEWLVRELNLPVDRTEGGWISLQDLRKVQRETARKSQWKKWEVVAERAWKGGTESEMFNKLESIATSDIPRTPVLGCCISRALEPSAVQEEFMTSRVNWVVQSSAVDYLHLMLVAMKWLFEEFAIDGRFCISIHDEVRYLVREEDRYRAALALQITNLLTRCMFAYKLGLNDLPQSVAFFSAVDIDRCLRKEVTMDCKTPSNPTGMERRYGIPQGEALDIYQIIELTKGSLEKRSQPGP
In short: (§3)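 Calf thymus pol alpha or human pol gamma, 0.025 to 0.06 U, added to compound dilutions in reaction mixture; 25 min at 37°C; stopped with ice-cold 10% TCA/10 mM pyrophosphate; precipitated [3H]DNA collected on filters and counted. Ki values for dGTP-competitive inhibitors obtained by truncated assay lacking dGTP.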

[35] = Inhibition of Bacillus subtilis gyrase
Bacillus cereus [36] = assay: Antibacterial activity against Bacillus cereus 4342; format: functional
Staphylococcus aureus [37] = assay: Antibacterial activity against HB-EMAU-resistant and ciprofloxacin-resistant Staphylococcus aureus Smith; format: functional; in short: as §1
Bacillus anthracis = assay: Antibacterial activity against Bacillus anthracis Sterne; format: functional
[38] = Inhibition of Bacillus subtilis topoisomerase 4
Staphylococcus aureus [39] = assay: Antibacterial activity against Staphylococcus aureus Smith 13709; format: functional; in short: as §1
Streptococcus pneumoniae [40] = assay: Antibacterial activity against penicillin-resistant Streptococcus pneumoniae 700674; format: functional; in short: as §2
Staphylococcus aureus [41] = assay: Antibacterial activity against methicillin-resistant Staphylococcus aureus 1094; format: functional; in short: as §1
Staphylococcus aureus [42] = assay: Antibacterial activity against mupirocin-sensitive Staphylococcus aureus 2529; format: functional
[43] = Inhibition of calf thymus DNA polymerase alpha; set-up: species or system Bos taurus; in short: as §3

CCc1cc(Nc2cc(=O)n(CCCCN3CCN(c4c(F)cc5c(=O)c(C(=O)O)cn(C6CC6)c5c4F)CC3C)c(=O)[nH]2)ccc1C (configuration not stated)
> 482 µM: Ki [24] | Ki [43]
10 µg/mL: MIC [30]
2.5 µg/mL: MIC (Escherichia coli [2]) | MIC (Enterococcus faecium [9]) | MIC (Staphylococcus aureus [29]) | MIC (Staphylococcus aureus [33])
43.6 µM: IC50 [38]
684 µM: Ki [34]
> 128: selectivity ratio [31]
0.625 µg/mL: MIC (Staphylococcus aureus [7]) | MIC (Streptococcus pneumoniae [8]) | MIC (Staphylococcus aureus [10]) | MIC (Staphylococcus aureus [13]) | MIC (Staphylococcus aureus [15]) | MIC (Staphylococcus aureus [16]) | MIC (Streptococcus pneumoniae [21]) | MIC (Streptococcus pneumoniae [40])
31 µM: IC50 [35]
0.313 µg/mL: MIC (Streptococcus pneumoniae [5]) | MIC (Streptococcus pyogenes) | MIC (Streptococcus pneumoniae [22]) | MIC (Streptococcus pneumoniae [27]) | MIC (Staphylococcus aureus [39])
active: Activity (Bacillus subtilis [3])
20 µg/mL: MIC (Klebsiella pneumoniae) | MIC (Staphylococcus aureus [37])
> 80 µg/mL: MIC (Pseudomonas aeruginosa) | CC50 [18]
5 µg/mL: MIC (Staphylococcus aureus [42])
1.25 µg/mL: MIC (Enterococcus faecium [1]) | MIC (Enterococcus faecalis [4]) | MIC (Escherichia coli [6]) | MIC (Staphylococcus aureus [11]) | MIC (Enterococcus faecium [14]) | MIC (Enterococcus faecalis [17]) | MIC (Enterococcus faecium [19]) | MIC (Staphylococcus aureus [20]) | MIC (Enterococcus faecalis [25]) | MIC (Enterococcus faecalis [26]) | MIC (Staphylococcus aureus [41])
0.156 µg/mL: MIC (Bacillus thuringiensis [12]) | MIC (Bacillus thuringiensis [23]) | MIC (Bacillus cereus [28]) | MIC (Bacillus subtilis [32]) | MIC (Bacillus cereus [36]) | MIC (Bacillus anthracis)
